Runt-SMMHC FRET – inhibitors of RUNX1 Runt–CBFb-SMMHC binding, primary screen, biochemical, FRET, Cerulean-Runt, Venus-CBFb-SMMHC, uHTS; Runt-related transcription factor 1 (Homo sapiens) + Core-binding factor subunit beta …; AID 1434, 2008; inhibition, % at 20 µM; Cerulean-Runt/Venus-CBFb-SMMHC FRET ratio 530/480, 1 h; 0.74% of 220,000 active;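 active = mean inhibition across duplicate retests at 20 µM reaching about 50%, limit read from the data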;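 also: inhibitors lower the FRET ratio by blocking Runt binding to CBFb-SMMHC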
MEX-5 binding – MEX-5 zinc finger RNA-binding disruptors – biochemical, C. elegans, fluorescence polarization, MLPCN library, primary screen; Zinc finger protein mex-5 (Caenorhabditis elegans), Q9XUB2; MEX-5/FITC-TCR2 RNA binding; hits give low values; activity score (negative = inhibition of binding), % at 10 µM; 0.38% of 300,000 active; AID 1832, 2009;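 active = inhibition past about -25% in most replicates, and total fluorescence under double the plate's negative control median, limit read from the data; inconclusive = replicates evenly split on the limit, or fluorescence at least double controls; inactive = too little inhibition in most replicates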
Target sequence (Q9XUB2 whole entry, looked up): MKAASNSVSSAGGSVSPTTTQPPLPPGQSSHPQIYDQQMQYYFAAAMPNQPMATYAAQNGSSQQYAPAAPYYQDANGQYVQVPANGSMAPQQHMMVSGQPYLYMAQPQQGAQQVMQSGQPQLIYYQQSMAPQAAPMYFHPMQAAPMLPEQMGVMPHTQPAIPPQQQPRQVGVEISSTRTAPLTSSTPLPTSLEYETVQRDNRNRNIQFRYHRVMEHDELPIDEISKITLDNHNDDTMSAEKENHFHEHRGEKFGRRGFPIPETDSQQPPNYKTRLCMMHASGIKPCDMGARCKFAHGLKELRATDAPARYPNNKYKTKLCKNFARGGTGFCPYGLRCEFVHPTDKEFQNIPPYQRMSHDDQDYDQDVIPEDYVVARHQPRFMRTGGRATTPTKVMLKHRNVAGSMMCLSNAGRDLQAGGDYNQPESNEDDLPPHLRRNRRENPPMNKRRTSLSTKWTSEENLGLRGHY
RanGTP-Imp inh – inhibitors of RanGTP-importin-beta interaction, primary screen, biochemical, FRET, CFP-Ran, YFP-importin-beta, homogeneous. cell-free CFP-Ran/YFP-importin-beta FRET ratio. inhibition, % (concentration not given with the values). 1.1% of 300,000 active. AID 2216, 2009;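 active = more than half of the replicate wells show a fall in the fluorescence ratio signal beyond about 16%, limit read from the data, passing the limit was not always enough; inconclusive = exactly half of the replicate wells pass the set limit; inactive = fewer than half of replicates pass the limit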
Runt-CBFb FRET – inhibitors of RUNX1 Runt–CBFb binding, primary screen, biochemical, FRET, Cerulean-Runt, Venus-CBFb, uHTS | Cerulean-Runt/Venus-CBFb FRET ratio 530/480, 1 h | inhibition, % at 20 µM | 0.46% of 220,000 active;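 active = inhibition over about 50% at 20 µM in the single-dose screen, limit read from the data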
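Assay system: Cerulean-tagged RUNX1 Runt domain (FRET donor) fusion protein / Amount: 100 nM each of Venus-CBFb and Cerulean-Runt domain / Medium: Tris buffer pH 7.5 with salts and BSA / Also added: Venus-CBFb 100 nM / Schedule: 1 h complex formation plus 1 h compound treatment, room temperature / Signal: FRET fluorescence / Read-out: loss of energy transfer signal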
EBV gp42 block – Epstein-Barr virus gp42 inhibitors, primary screen, biochemical, uHTS, fluorescence polarization; Glycoprotein 42 (Epstein-Barr virus (strain AG876)), Q1HVG2; Fluorescence polarization binding assay, mP read-out; inhibition, % (tested at 21.74 µM); 0.42% of 220,000 active; AID 1085, 2008
PKD1 kinase inh – inhibitors of human PKD1 kinase, biochemical, fluorescence polarization | Serine/threonine-protein kinase D1 (Homo sapiens), Q15139 | PKD1 kinase fluorescence polarization assay | inhibition, % (no concentration beside the values) | 0.056% of 200,000 active | AID 797, 2007
A number is an active result. Hits are enriched below; roughly 2% of the tested compounds scored in any of these assays. Rule as the data show it, unless noted: active = inhibition above about 50%; inactive = the rest.

What do the screens show for `CN=Cc1nc(-c2ccccc2)oc1O`?
Runt-SMMHC FRET: inactive; MEX-5 binding: inactive; RanGTP-Imp inh: inactive; Runt-CBFb FRET: inactive; EBV gp42 block: inactive; PKD1 kinase inh: inactive

What do the screens show for `CCCCN1C(=O)/C(=C2/Sc3ccc(OC)cc3N2CC)SC1=S`?
MEX-5 binding: -25.7; RanGTP-Imp inh: 23.3

How did Oc1ccc(C2C=C(c3ccc(F)cc3)Nc3ncnn32)cc1 (stereo not drawn) do in these assays?
Runt-SMMHC FRET: inactive; MEX-5 binding: inactive; RanGTP-Imp inh: inactive; Runt-CBFb FRET: inactive; EBV gp42 block: inactive

What do the screens show for `NC(=O)c1c(NC(=O)c2ccccc2)sc2c1CCN(Cc1ccccc1)C2`?
MEX-5 binding: -27.2; RanGTP-Imp inh: inactive

How did COC(=O)CCCCCCCC(=O)Nc1nnc(C(F)(F)F)s1 do in these assays?
Runt-SMMHC FRET: inactive; MEX-5 binding: inactive; RanGTP-Imp inh: inactive; Runt-CBFb FRET: inactive; EBV gp42 block: inactive

Results for CCOc1ccc(NS(=O)(=O)c2ccc3c(c2)CCN3C(C)=O)cc1 ?
MEX-5 binding: inactive; RanGTP-Imp inh: inactive

How did Cc1c(CCC(=O)O)c(=O)oc2cc(O)ccc12 do in these assays?
Runt-SMMHC FRET: 75; MEX-5 binding: inactive; RanGTP-Imp inh: inactive; Runt-CBFb FRET: inactive; EBV gp42 block: inactive; PKD1 kinase inh: inactive

What do the screens show for `Cc1ccc(-c2ccc(CCC(=O)O)n2NC(=O)c2cccs2)cc1`?
Runt-SMMHC FRET: 63; MEX-5 binding: inactive; RanGTP-Imp inh: inactive; Runt-CBFb FRET: inactive; EBV gp42 block: inactive; PKD1 kinase inh: inactive

What do the screens show for `O=C1CCC/C1=C\c1ccccc1`?
Runt-SMMHC FRET: inactive; MEX-5 binding: inactive; RanGTP-Imp inh: 149; Runt-CBFb FRET: inactive; EBV gp42 block: inactive; PKD1 kinase inh: inactive

Results for CN1CCN(C(=O)CNc2ccc(C(F)(F)F)cc2[N+](=O)[O-])CC1 ?
Runt-SMMHC FRET: inactive; MEX-5 binding: inactive; RanGTP-Imp inh: inactive; Runt-CBFb FRET: inactive; EBV gp42 block: inactive; PKD1 kinase inh: inactive

How did COC(=O)c1ccc2nc(NC(=O)C(C)C)sc2c1 do in these assays?
Runt-SMMHC FRET: inactive; MEX-5 binding: inactive; RanGTP-Imp inh: 30; Runt-CBFb FRET: inactive; EBV gp42 block: inactive; PKD1 kinase inh: inactive

Results for COCCCNC(=O)c1c(N)n(-c2cccc(S(N)(=O)=O)c2)c2nc3ccccc3nc12 ?
Runt-SMMHC FRET: 62; MEX-5 binding: inactive; RanGTP-Imp inh: 104; Runt-CBFb FRET: 92; EBV gp42 block: inactive; PKD1 kinase inh: inactive

How did O=C(O)c1ccc(N=c2oc3cc(O)ccc3cc2C(=O)NCc2ccccc2)cc1 do in these assays?
Runt-SMMHC FRET: 88; MEX-5 binding: inactive; RanGTP-Imp inh: 169; Runt-CBFb FRET: inactive; EBV gp42 block: inactive; PKD1 kinase inh: inactive

What do the screens show for `O=C(c1coc(=O)c(Br)c1)N1CCCc2ccccc21`?
Runt-SMMHC FRET: inactive; MEX-5 binding: -27; RanGTP-Imp inh: inactive; Runt-CBFb FRET: inactive; PKD1 kinase inh: inactive

How did NC(=O)c1cccc(CS(=O)(=O)c2ccc(Cl)cc2)c1 do in these assays?
MEX-5 binding: inactive; RanGTP-Imp inh: inactive

Results for COCCn1c(C)cc2c(c1=O)C(c1ccco1)C(C#N)=C(N)O2 (stereo not drawn) ?
Runt-SMMHC FRET: 117; MEX-5 binding: inactive; RanGTP-Imp inh: inactive; Runt-CBFb FRET: 112; EBV gp42 block: inactive; PKD1 kinase inh: inactive

What do the screens show for `O=C(c1nc2ccccn2c1CN1CCCC(c2nc3ccccc3o2)C1)N1CCCC1` (stereo not drawn)?
Runt-SMMHC FRET: inactive; MEX-5 binding: inactive; RanGTP-Imp inh: inactive; Runt-CBFb FRET: inactive; EBV gp42 block: inactive; PKD1 kinase inh: inactive

Results for CN1OCC(S(=O)(=O)c2ccccc2)C1c1ccccc1 (stereo not drawn) ?
Runt-SMMHC FRET: inactive; MEX-5 binding: inactive; RanGTP-Imp inh: 35; Runt-CBFb FRET: inactive; EBV gp42 block: inactive; PKD1 kinase inh: inactive

Results for COc1ccc(OC)c(N(/C(N)=N/c2nc(C)cc(C)n2)S(=O)(=O)c2ccc(NC(C)=O)cc2)c1 ?
MEX-5 binding: inactive; RanGTP-Imp inh: inactive

What do the screens show for `COC(=O)c1ccc(NC(=O)N(c2ccccc2)c2ccccc2)cc1`?
MEX-5 binding: inactive; RanGTP-Imp inh: inactive

High-throughput results from PubChem BioAssay.
